Experimental data: PMC11400628 (Protein Science : A Publication of the Protein Society, 2024)
Numbering of substitutions follows the chain as printed.

Assays:
CaMKIIα WT hub [1] = biological target: T1, CaMKIIα WT hub (Homo sapiens, UniProt Q9UQM7); assay: Thermal shift assay; format: binding; conditions: for maximum ∆Tm: DSF, mean ± SEM, n = 3
T1 sequence (Q9UQM7 345-475): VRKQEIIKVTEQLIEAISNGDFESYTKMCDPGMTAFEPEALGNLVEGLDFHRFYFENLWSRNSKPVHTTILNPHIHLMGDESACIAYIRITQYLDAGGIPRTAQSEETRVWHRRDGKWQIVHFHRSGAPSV

CaMKIIα W403L hub [2] = biological target: T2, CaMKIIα W403L hub (Homo sapiens, UniProt Q9UQM7, W403L); assay: Thermal shift assay; format: binding; conditions: DSF, mean ± SEM, n = 3
T2 sequence (Q9UQM7 345-475 W403L): T1 sequence (Q9UQM7 345-475) with W59L

CaMKIIα holoenzyme = CaMKIIα holoenzyme (Homo sapiens, UniProt Q9UQM7); assay: ADP-Glo kinase assay, syntide-2 phosphorylation; format: biochemical; conditions: sub-maximal (30 nM) CaM; concentrations up to 5–10 mM
CaMKIIα WT hub [3] = biological target: T1, CaMKIIα WT hub; assay: Small-angle X-ray scattering, CaMKIIα WT hub; conditions: CaMKIIα WT hub 1.2–3.9 mg/mL; PIPA 200 μM, HOCPCA 1000 μM, 5-HDC 100 μM
CaMKIIα WT hub [4] = biological target: T1, CaMKIIα WT hub; assay: Surface plasmon resonance, immobilized CaMKIIα WT hub; format: binding
Summary of the method: (§1)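 SPR at 25°C. Purified hub (WT or W403L) was amine-coupled to the sensor in 20 mM NaAc, pH 5. Test compound was injected as twofold dilutions in MES running buffer (20 mM MES, 150 mM NaCl, 1 mM DTT, pH 6), with blank and reference-surface subtraction. Equilibrium responses versus concentration were fitted to a 1:1 Langmuir isotherm for KD. Independent experiments: WT n = 3, W403L n = 2.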

CaMKIIα W403L hub [5] = biological target: T2, CaMKIIα W403L hub; assay: Surface plasmon resonance, immobilized CaMKIIα W403L hub; format: binding
Summary of the method: as §1

CaMKIIα 6x hub [6] = biological target: T3, CaMKIIα 6x hub (Homo sapiens, UniProt Q9UQM7, E355Q/F467M/I414M/I464H/T354N/T412N); assay: Intrinsic tryptophan fluorescence assay; format: binding; conditions: pIC50, quenching of intrinsic tryptophan fluorescence, purified CaMKIIα 6x hub
T3 sequence (Q9UQM7 345-475 T354N/E355Q/T412N/I414M/I464H/F467M): T1 sequence (Q9UQM7 345-475) with T10N, E11Q, T68N, I70M, I120H, F123M
Summary of the method: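 Purified human CaMKIIα 6x hub (residues 345–475 with six stabilising mutations). Intrinsic Trp fluorescence was read at 25°C across a test compound series (e.g. 0.43–12.1 μM). Signals were background-corrected for compound in buffer, then normalised between hub alone and the high-concentration plateau. IC50 came from a variable-slope log(inhibitor)-response fit of pooled data, n = 3.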

CaMKIIα W403L hub [7] = biological target: T2, CaMKIIα W403L hub; assay: Small-angle X-ray scattering, CaMKIIα W403L hub; conditions: CaMKIIα W403L hub 6.8 mg/mL, PIPA 200 μM
Summary of the method: (§2)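 SAXS. Purified hub constructs were buffer-exchanged by spin desalting into 20 mM MES, 150 mM NaCl, 1 mM DTT, pH 6.0, with or without 200 μM test compound, and measured as dilution series of 1–7 mg/mL protein at 20–22°C. Frames were radially averaged, buffer-subtracted and merged, scaled by concentration. Curves were fitted with dodecamer, tetradecamer, mixed or stacked-dodecamer models.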

CaMKIIα 6x hub [8] = biological target: T3, CaMKIIα 6x hub; assay: Small-angle X-ray scattering, CaMKIIα 6x hub; conditions: CaMKIIα 6x hub 6.7 mg/mL, PIPA 200 μM
Summary of the method: as §2

CaMKIIα WT hub [9] = biological target: T1, CaMKIIα WT hub; assay: Mass photometry, CaMKIIα WT hub; conditions: CaMKIIα WT hub 100–500 nM, incubated with 200 μM PIPA
CaMKIIα W403L hub [10] = biological target: T2, CaMKIIα W403L hub; assay: Mass photometry, CaMKIIα W403L hub; conditions: CaMKIIα W403L hub 100–500 nM, incubated with 200 μM PIPA
Summary of the method: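 Mass photometry. The instrument was calibrated with apoferritin, BSA and […]. Purified W403L hub (1.5 mg/mL) was incubated 90 min with 200 μM test compound, then desalted into MES buffer (20 mM MES, 150 mM NaCl, 1 mM DTT, pH 6.0) plus compound. It was diluted to 500, 200 and 100 nM and recorded for 60 s, with a buffer blank before each run. Single-molecule mass histograms were built.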

GHB binding site = conditions: low-affinity; ref Wellendorph et al., 2009; cited from earlier work
[11] = biological target: human CaMKIIα W403L hub domain (human) (UniProt Q9UQM7); assay: mass photometry
SAXS = biological target: the molecule itself; assay: SAXS

Sequence of CaMKIIα holoenzyme (Q9UQM7 whole entry): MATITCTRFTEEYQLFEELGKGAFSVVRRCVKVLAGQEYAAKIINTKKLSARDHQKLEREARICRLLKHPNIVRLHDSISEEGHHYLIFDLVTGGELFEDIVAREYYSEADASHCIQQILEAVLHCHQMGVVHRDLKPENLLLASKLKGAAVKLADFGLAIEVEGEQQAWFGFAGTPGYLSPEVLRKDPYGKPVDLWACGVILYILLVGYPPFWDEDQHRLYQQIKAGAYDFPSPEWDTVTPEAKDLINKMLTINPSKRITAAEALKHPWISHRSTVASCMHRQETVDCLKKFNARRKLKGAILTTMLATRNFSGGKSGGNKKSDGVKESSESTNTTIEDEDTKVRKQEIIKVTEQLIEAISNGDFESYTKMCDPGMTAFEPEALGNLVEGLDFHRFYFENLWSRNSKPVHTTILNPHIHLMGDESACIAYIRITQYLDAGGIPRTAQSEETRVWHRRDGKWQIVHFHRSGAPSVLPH

Molecule: O=C(O)C1=CC(O)CC1 (stereo not shown) [HOCPCA, 3‐hydroxycyclopent‐1‐enecarboxylic acid, reference compound]
- maximum ∆Tm (CaMKIIα WT hub [1]): 11.5 ± 0.6 °C
- maximum ∆Tm (CaMKIIα W403L hub [2]): 15.2 ± 1.0 °C
- effect on syntide-2 substrate phosphorylation (CaMKIIα holoenzyme): neither of the compounds affected substrate phosphorylation
- self-association / oligomeric state of hub (SAXS) (CaMKIIα WT hub [3]): not observed

Molecule: O=C(O)Cc1cn2nc(-c3ccc(Cl)cc3)ccc2n1 [PIPA, 2‐(6‐(4‐chlorophenyl)imidazo[1,2‐b]pyridazine‐2‐yl)acetic acid]
- Kd (CaMKIIα WT hub [4]): 2900 ± 600 nM
- Kd (CaMKIIα W403L hub [5]): 2800 ± 130 nM
- maximum ∆Tm (CaMKIIα WT hub [1]): 13.04 ± 0.09 °C
- maximum ∆Tm less compared to 5-HDC (CaMKIIα WT hub [1]; difference PIPA vs 5-HDC): 10.7 °C
- maximum ∆Tm (CaMKIIα W403L hub [2]): 24.5 ± 0.4 °C
- IC50 (CaMKIIα 6x hub [6]): 5.01 µM
- self-association / oligomeric state of hub (SAXS) (CaMKIIα WT hub [3]): induced self‐association
- self-association of hub (SAXS) (CaMKIIα W403L hub [7]): no self‐association was detected
- self-association of hub (SAXS) (CaMKIIα 6x hub [8]): no self‐association was detected
- molecular weight species (mass photometry) (CaMKIIα WT hub [9]): displayed a shoulder on the main peak around 220 kDa as well as a much larger species at 372 kDa
- change in MW (mass photometry) (CaMKIIα W403L hub [10]): did not display any change in MW

Molecule: CC(=O)O [acetate]
- effect on syntide-2 substrate phosphorylation (CaMKIIα holoenzyme): neither of the compounds affected substrate phosphorylation
- Ki (GHB binding site): > 100 µM

Molecule: human CaMKIIα W403L hub domain (from UniProt Q9UQM7 345-475) (domain or fragment)
- stoichiometry N [11]: 12

B1: human CaMKIIα wild-type (WT) hub domain (domain or fragment, UniProt Q9UQM7 345-475, looked up)
chain: T1 sequence (Q9UQM7 345-475)
- stoichiometry N (SAXS): 12
